Experiments:
ACHN [1] = assay: Growth inhibition of human ACHN cells at 10 uM after 48 hrs by WST-8 assay; assay type: functional; conditions: read-out: GI
Outline: (§1)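 ATCC cells kept in DMEM with 10% FBS and antibiotics at 37 °C, 5% CO2. Seeded 5×10^3/well, incubated overnight, then treated with compound for 48 h against a DMSO vehicle control (≤0.1%). CCK-8 (WST-8) reduction by live-cell dehydrogenases read at 450 nm (corrected 650 nm) after 4 h at 37 °C. Viable cells expressed as % of the DMSO control.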

PANC-1 [2] = assay: Growth inhibition of human PANC1 cells at 10 uM after 48 hrs by WST-8 assay; assay type: functional; conditions: PANC-1, 48 h, read-out: GI; outline: as §1
Calu-1 [3] = assay: Growth inhibition of human Calu1 cells at 10 uM after 48 hrs by WST-8 assay; assay type: functional; conditions: Calu-1, 48 h, read-out: GI; outline: as §1
NCI-H460 [4] = assay: Growth inhibition of human NCI-H460 cells at 10 uM after 48 hrs by WST-8 assay; assay type: functional; conditions: NCI-H460, 48 h, read-out: GI; outline: as §1
HCT-116 [5] = assay: Growth inhibition of human HCT116 cells at 10 uM after 48 hrs by WST-8 assay; assay type: functional; conditions: HCT-116, 48 h, read-out: GI; outline: as §1
Calu-1 [6] = assay: Cytotoxicity against human Calu1 cells after 48 hrs by WST-8 assay; assay type: functional, cell-based; conditions: Calu-1, 48 h
Outline: (§2)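 ATCC cells kept in DMEM with 10% FBS, penicillin/streptomycin at 37 °C, 5% CO2. Seeded 5×10^3/well and left overnight, then exposed to a range of concentrations with DMSO vehicle (≤0.1%) as control. After 48 h, CCK-8 (WST-8) was added for 4 h at 37 °C and A450 read, corrected to 650 nm. Viability is % of DMSO control. IC50 was taken from log cytotoxicity curves.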

NCI-H460 [7] = assay: Cytotoxicity against human NCI-H460 cells after 48 hrs by WST-8 assay; assay type: functional, cell-based; conditions: NCI-H460, 48 h; outline: as §2
HCT-116 [8] = assay: Cytotoxicity against human HCT116 cells after 48 hrs by WST-8 assay; assay type: functional, cell-based; conditions: HCT-116, 48 h; outline: as §2
MCF-10A = assay: Cytotoxicity against human MCF10A cells after 48 hrs by WST-8 assay; assay type: cell-based; outline: as §2
ACHN [9] = assay: Cytotoxicity against human ACHN cells after 48 hrs by WST-8 assay; assay type: functional, cell-based; outline: as §2
PANC-1 [10] = assay: Cytotoxicity against human PANC1 cells after 48 hrs by WST-8 assay; assay type: functional, cell-based; conditions: PANC-1, 48 h; outline: as §2

| SMILES | inhibition of growth at 10 µM (ACHN [1]) [%] | inhibition of growth at 10 µM (PANC-1 [2]) [%] | inhibition of growth at 10 µM (Calu-1 [3]) [%] | inhibition of growth at 10 µM (NCI-H460 [4]) [%] | inhibition of growth at 10 µM (HCT-116 [5]) [%] | IC50 (Calu-1 [6]) [µM] | IC50 (NCI-H460 [7]) [µM] | IC50 (HCT-116 [8]) [µM] | IC50 (MCF-10A) [µM] | IC50 (ACHN [9]) [µM] | IC50 (PANC-1 [10]) [µM] |
| --- | --- | --- | --- | --- | --- | --- | --- | --- | --- | --- | --- |
| CC(=O)c1c(O)c(C(C)=O)c(O)c(C(C)c2c(O)c(C(C)=O)c(O)c(C(C)=O)c2O)c1O | 19 | 0 | 38 | 0 | 3 |  |  |  |  |  |  |
| CC(C)CC(=O)c1c(O)c(C(=O)CC(C)C)c(O)c(C(C)c2c(O)c(C(=O)CC(C)C)c(O)c(C(=O)CC(C)C)c2O)c1O | 11 | 0 | 12 | 12 | 25 |  |  |  |  |  |  |
| CCC(c1c(O)c(C(=O)CC(C)C)c(O)c(C(=O)CC(C)C)c1O)c1c(O)c(C(=O)CC(C)C)c(O)c(C(=O)CC(C)C)c1O | 0 | 0 | 10 | 10 | 22 |  |  |  |  |  |  |
| CC(C)CC(=O)c1c(O)c(C(=O)CC(C)C)c(O)c(C(c2c(O)c(C(=O)CC(C)C)c(O)c(C(=O)CC(C)C)c2O)C2CCCCC2)c1O | 14 | 0 | 18 | 29 | 0 |  |  |  |  |  |  |
| CC(=O)c1c(O)c(C(C)=O)c(O)c(C(c2ccccc2)c2c(O)c(C(C)=O)c(O)c(C(C)=O)c2O)c1O | 29 | 0 | 47 | 29 | 0 |  |  |  |  |  |  |
| CC(=O)c1c(O)c(C(C)=O)c(O)c(C(c2cccs2)c2c(O)c(C(C)=O)c(O)c(C(C)=O)c2O)c1O | 57 | 64 | 0 | 54 | 55 | 9.7 | 8.9 | 9.9 | > 30 | 9.2 | 9.4 |
| CC(C)CC(=O)c1c(O)c(C(=O)CC(C)C)c(O)c(C(c2cccs2)c2c(O)c(C(=O)CC(C)C)c(O)c(C(=O)CC(C)C)c2O)c1O | 50 | 60 | 62 | 54 | 57 | 8.9 | 9.1 | 8.9 | > 30 | > 10 | 8.5 |
| CC(=O)c1c(O)c(C(C)=O)c(O)c(C(c2ccccn2)c2c(O)c(C(C)=O)c(O)c(C(C)=O)c2O)c1O | 12 | 0 | 24 | 0 | 11 |  |  |  |  |  |  |
| CC(C)CC(=O)c1c(O)c(C(=O)CC(C)C)c(O)c(C(c2ccc(C(F)(F)F)cc2C(F)(F)F)c2c(O)c(C(=O)CC(C)C)c(O)c(C(=O)CC(C)C)c2O)c1O | 57 | 60 | 65 | 64 | 61 | 8.5 | 8.6 | 9.2 | 27.6 | 8.8 | 8.3 |
| CC(C)CC(=O)c1c(O)c(C(=O)CC(C)C)c(O)c(C(c2ccc(-c3ccccc3)cc2)c2c(O)c(C(=O)CC(C)C)c(O)c(C(=O)CC(C)C)c2O)c1O | 59 | 54 | 52 | 54 | 55 | 7.9 | 8.3 | 8.6 | > 26.3 | 8.9 | 9.1 |
| CC(C)CC(=O)c1c(O)c(C(=O)CC(C)C)c(O)c(C(c2cc3ccccc3o2)c2c(O)c(C(=O)CC(C)C)c(O)c(C(=O)CC(C)C)c2O)c1O | 7 | 0 | 56 | 37 | 20 |  |  |  |  |  |  |
| CC(C)CC(=O)c1c(O)c(C(=O)CC(C)C)c(O)c(C(c2ccc3c(c2)Cc2ccccc2-3)c2c(O)c(C(=O)CC(C)C)c(O)c(C(=O)CC(C)C)c2O)c1O | 17 | 18 | 0 | 15 | 0 |  |  |  |  |  |  |
| CC(C)CC(=O)c1c(O)c(C(=O)CC(C)C)c(O)c(C(c2ncc[nH]2)c2c(O)c(C(=O)CC(C)C)c(O)c(C(=O)CC(C)C)c2O)c1O | 0 | 0 | 11 | 15 | 0 |  |  |  |  |  |  |
| CC(C)CC(=O)c1c(O)c(C(=O)CC(C)C)c(O)c(C(c2c(O)c(C(=O)CC(C)C)c(O)c(C(=O)CC(C)C)c2O)c2cccc3ccccc23)c1O | 6 | 17 | 15 | 26 | 0 |  |  |  |  |  |  |
| CC(C)CC(=O)c1c(O)c(C=O)c(O)c(C(c2ccncc2)c2c(O)c(C=O)c(O)c(C(=O)CC(C)C)c2O)c1O | 21 | 5 | 17 | 0 | 0 |  |  |  |  |  |  |
| CC(C)CC(=O)c1c(O)c(C=O)c(O)c(C(c2ncc[nH]2)c2c(O)c(C=O)c(O)c(C(=O)CC(C)C)c2O)c1O | 38 | 0 | 0 | 22 | 18 |  |  |  |  |  |  |
| CC(C)CC(=O)c1c(O)c(C=O)c(O)c(C(c2cc3ccccc3o2)c2c(O)c(C=O)c(O)c(C(=O)CC(C)C)c2O)c1O | 6 | 0 | 2 | 5 | 11 |  |  |  |  |  |  |
| CC(C)CC(=O)c1c(O)c(C=O)c(O)c(C(c2ccc(C(F)(F)F)cc2C(F)(F)F)c2c(O)c(C=O)c(O)c(C(=O)CC(C)C)c2O)c1O | 0 | 0 | 6 | 5 | 14 |  |  |  |  |  |  |
| CC(C)CC(=O)c1c(O)c(C=O)c(O)c(C(c2ccc(OCc3ccccc3)cc2)c2c(O)c(C=O)c(O)c(C(=O)CC(C)C)c2O)c1O | 44 | 6 | 30 | 49 | 48 |  |  |  |  |  |  |
| CC(C)CC(=O)c1c(O)c(C=O)c(O)c(C(c2ccc(-c3ccccc3)cc2)c2c(O)c(C=O)c(O)c(C(=O)CC(C)C)c2O)c1O | 0 | 0 | 0 | 28 | 5 |  |  |  |  |  |  |
| CC(C)CC(=O)c1c(O)cc(O)c(C=O)c1O | 52 | 50 | 59 | 58 | 57 | 9.1 | 9.4 | 9.7 | > 27.3 | 8.9 | 8.5 |
| CC(=O)c1c(O)cc(O)c(C(C)=O)c1O | 44 | 0 | 0 | 25 | 0 |  |  |  |  |  |  |
| CC(C)CC(=O)c1c(O)cc(O)c(C(=O)CC(C)C)c1O | 30 | 0 | 0 | 46 | 55 |  |  |  |  |  |  |
| CC(C)CC(=O)c1c(O)c(Cc2c(O)c(C(=O)CC(C)C)c(O)c(C(=O)CC(C)C)c2O)c(O)c(C(=O)CC(C)C)c1O | 35 | 0 | 7 | 3 | 1 |  |  |  |  |  |  |
| CC(=O)c1c(O)c(Cc2c(O)c(C(C)=O)c(O)c(C(C)=O)c2O)c(O)c(C(C)=O)c1O | 46 | 22 | 39 | 0 | 8 |  |  |  |  |  |  |
| CC(C)C(=O)c1c(O)c(Cc2c(O)c(C(=O)C(C)C)c(O)c(C(=O)C(C)C)c2O)c(O)c(C(=O)C(C)C)c1O | 30 | 12 | 16 | 25 | 6 |  |  |  |  |  |  |
| CC(C)CC(=O)c1c(O)c(C=O)c(O)c(Cc2c(O)c(C=O)c(O)c(C(=O)CC(C)C)c2O)c1O | 35 | 15 | 29 | 0 | 9 |  |  |  |  |  |  |
| CC(C)C(=O)c1c(O)cc(O)c(C(=O)C(C)C)c1O | 33 | 0 | 15 | 22 | 0 |  |  |  |  |  |  |
